Test results published in ChEMBL document CHEMBL1811908, “Design of HIV-1 integrase inhibitors targeting the catalytic domain as well as its interaction with LEDGF/p75: a scaffold hopping approach using salicylate and catechol groups” (Bioorg Med Chem, 2011).

test system: not listed separately; assay: (§1) Cytotoxicity against human NCI-H630 cells after 72 hrs by MTT assay; format: cell-based; conditions: NCI-H630 cells
In short: (§2)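 H630 colon cancer cells seeded, attached overnight, then continuously exposed to compound (DMSO stocks) for 72 h. MTT added to 0.5 mg/mL final, 4 h at 37°C; supernatant removed, DMSO added, absorbance read at 570 nm. IC50 taken from plot of log concentration versus percentage of cells killed.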

Structure (SMILES) | CC50 at 72 h
O=C(NCc1ccc2[nH]ccc2c1)c1cccc(O)c1O | > 40 µM
O=C(NC1CCCCC1)c1cccc(O)c1O | > 40 µM
O=C(O)c1ccc(OCc2ccccc2)cc1O | > 40 µM
O=C(O)c1cc(OCc2ccccc2)ccc1O | > 40 µM
CN(C)Cc1ccc(C(=O)NCc2ccc(F)cc2)c(O)c1O | > 10 µM
O=C(NCc1ccc(F)cc1)c1cccc(O)c1O | > 40 µM
O=C(O)c1cccc(OCc2ccc(F)cc2)c1O | > 40 µM
O=C(O)c1cccc(OCc2ccccc2)c1O | > 40 µM
O=C(O)c1c(O)cccc1OCc1ccc2ccccc2c1 | > 40 µM
O=C(Nc1ccc2[nH]ccc2c1)c1cccc(O)c1O | > 40 µM
O=C(O)c1ccc(OCc2ccc(F)cc2)cc1O | > 40 µM
N#Cc1cc(O)c(O)c(C(=O)NCc2ccc(F)cc2)c1 | > 10 µM
CC(=O)Nc1cc(O)c(O)c(C(=O)NCc2ccc(F)cc2)c1 | < 10 µM
CNC(=O)c1cc(F)ccc1CNC(=O)c1cccc(O)c1O | > 40 µM
O=C(NCc1ccc(F)cc1)c1cccc(OCc2ccccc2)c1O | > 40 µM
O=C(NCc1ccc(F)c(F)c1)c1cccc(O)c1O | > 40 µM
Nc1cccc(C(=O)NCc2ccco2)c1O | > 25 µM
O=C(O)c1cccc(OCc2ccc3ccccc3c2)c1O | > 40 µM
CNC(=O)Cc1ccccc1CNC(=O)c1cccc(O)c1O | > 40 µM
O=C(NCc1ccco1)c1cccc(O)c1O | > 40 µM
COc1cc(S(=O)(=O)N2CCCCC2)cc(C(=O)NCc2ccco2)c1O | > 25 µM
O=C(O)c1c(O)cccc1OCc1ccc(F)cc1 | > 40 µM
CC(C)(C)NS(=O)(=O)c1cc(O)c(O)c(C(=O)NCc2ccc(F)cc2)c1 | > 10 µM
CNS(=O)(=O)c1cc(O)c(O)c(C(=O)NCc2ccc(F)cc2)c1 | > 40 µM
O=C(NCC1CCCCC1)c1cc(S(=O)(=O)N2CCCCC2)cc(O)c1O | > 40 µM
O=C(NCc1cccs1)c1cccc(O)c1O | > 40 µM
O=C(NC1CCNCC1)c1cccc(O)c1O | > 10 µM
O=C(NCc1cccs1)c1cc(S(=O)(=O)N2CCCCC2)cc(O)c1O | > 40 µM
O=C(O)c1cc(OCc2ccc(F)cc2)ccc1O | > 40 µM

test system: NCI-H630; assay: as §1; format: cell-based; conditions: nci-h630, 72 h; in short: as §2

Structure (SMILES) | CC50
O=C(NCC1CCCCC1)c1cccc(O)c1O | 21 µM
O=C(NCCc1c[nH]c2ccccc12)c1cccc(O)c1O | 15 µM
O=C(NCc1ccc(C(F)(F)F)cc1)c1cc(S(=O)(=O)N2CCCCC2)cc(O)c1O | 31 µM
O=C(NCc1ccc(-c2cccs2)cc1)c1cccc(O)c1O | 15 µM
O=C(NCc1ccco1)c1cc(S(=O)(=O)N2CCCCC2)cc(O)c1O | 33 µM
O=C(NCc1cccc2ccccc12)c1cccc(O)c1O | 21 µM
CN(C)Cc1ccc(C(=O)NCc2ccco2)c(O)c1O | 7 µM
O=C(NCc1ccc(F)cc1)c1cc(S(=O)(=O)N2CCCCC2)cc(O)c1O | 13 µM

target: not listed separately; assay: Inhibition of HIV1 His6-tagged integrase-LEDGF/p75 interaction after 30 mins by AlphaScreen assay; conditions: not given
In short: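 His6-tagged IN (300 nM final) preincubated with compound (0.1–100 μM) 30 min at 4°C in 25 mM Tris-HCl pH 7.4, 150 mM NaCl, 1 mM MgCl2, 0.01% Tween-20, 0.1% BSA; 100 nM Flag-LEDGF/p75 added, 1 h at 4°C. Ni-chelate acceptor and anti-Flag donor beads (20 μg/ml each) added, 1 h at 30°C; AlphaScreen emission read.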

Structure (SMILES) | IC50
O=C(NCc1ccc2[nH]ccc2c1)c1cccc(O)c1O | 45 µM
O=C(NC1CCCCC1)c1cccc(O)c1O | > 100 µM
O=C(NCC1CCCCC1)c1cccc(O)c1O | > 100 µM
CN(C)Cc1ccc(C(=O)NCc2ccc(F)cc2)c(O)c1O | > 50 µM
O=C(NCc1ccc(F)cc1)c1cccc(O)c1O | > 100 µM
CS(=O)(=O)Nc1cc(O)c(O)c(C(=O)NCc2ccc(F)cc2)c1 | 100 µM
O=C(NCCc1c[nH]c2ccccc12)c1cccc(O)c1O | 63 µM
O=C(Nc1ccc2[nH]ccc2c1)c1cccc(O)c1O | 88 µM
CC(=O)Nc1cc(O)c(O)c(C(=O)NCc2ccc(F)cc2)c1 | > 100 µM
O=C(NCc1ccc(C(F)(F)F)cc1)c1cc(S(=O)(=O)N2CCCCC2)cc(O)c1O | > 100 µM
O=C(NCc1ccc(-c2cccs2)cc1)c1cccc(O)c1O | > 100 µM
CNC(=O)c1cc(F)ccc1CNC(=O)c1cccc(O)c1O | > 100 µM
O=C(NCc1ccc(F)c(F)c1)c1cccc(O)c1O | 56 µM
Nc1cccc(C(=O)NCc2ccco2)c1O | 51 µM
O=C(NCc1ccco1)c1cc(S(=O)(=O)N2CCCCC2)cc(O)c1O | > 100 µM
CNC(=O)Cc1ccccc1CNC(=O)c1cccc(O)c1O | > 100 µM
O=C(NCc1ccco1)c1cccc(O)c1O | 89 µM
COc1cc(S(=O)(=O)N2CCCCC2)cc(C(=O)NCc2ccco2)c1O | 13 µM
O=C(NCc1cccc2ccccc12)c1cccc(O)c1O | 34 µM
CN(C)Cc1ccc(C(=O)NCc2ccco2)c(O)c1O | > 50 µM
CC(C)(C)NS(=O)(=O)c1cc(O)c(O)c(C(=O)NCc2ccc(F)cc2)c1 | 100 µM
CNS(=O)(=O)c1cc(O)c(O)c(C(=O)NCc2ccc(F)cc2)c1 | > 100 µM
O=C(NCC1CCCCC1)c1cc(S(=O)(=O)N2CCCCC2)cc(O)c1O | 8 µM
O=C(NCc1cccs1)c1cccc(O)c1O | 95 µM
O=C(NC1CCNCC1)c1cccc(O)c1O | > 100 µM
O=C(NCc1cccs1)c1cc(S(=O)(=O)N2CCCCC2)cc(O)c1O | > 50 µM

target: T1, Human immunodeficiency virus type 1 integrase (Human immunodeficiency virus 1, UniProt Q7ZJM1); assay: Inhibition of wild-type HIV1 integrase 3'-processing activity using [32P]-5'-end-labeled 5'-GTGTGGAAAATCTCTAGCAGT-3' as substrate after 1 hr; conditions: not given
T1 sequence (Q7ZJM1 whole entry): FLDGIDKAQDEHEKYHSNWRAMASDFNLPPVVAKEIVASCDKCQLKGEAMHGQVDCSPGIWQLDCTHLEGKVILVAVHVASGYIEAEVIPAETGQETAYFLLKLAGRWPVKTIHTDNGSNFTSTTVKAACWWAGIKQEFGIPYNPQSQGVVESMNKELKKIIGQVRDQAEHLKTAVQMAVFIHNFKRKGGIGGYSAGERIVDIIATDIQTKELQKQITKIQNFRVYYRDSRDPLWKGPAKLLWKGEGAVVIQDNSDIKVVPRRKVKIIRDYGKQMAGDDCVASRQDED

Structure (SMILES) | IC50
O=C(NO)c1ccc(OCc2ccc(F)cc2)cc1O | > 100 µM
O=C(NC1CCCCC1)c1cccc(O)c1O | > 100 µM
O=C(NO)c1cccc(OCc2ccc(F)cc2)c1O | > 100 µM
O=C(NCC1CCCCC1)c1cccc(O)c1O | > 100 µM
O=C(O)c1ccc(OCc2ccccc2)cc1O | > 100 µM
O=C(O)c1cc(OCc2ccccc2)ccc1O | > 100 µM
CN(C)Cc1ccc(C(=O)NCc2ccc(F)cc2)c(O)c1O | > 100 µM
O=C(NCc1ccc(F)cc1)c1cccc(O)c1O | 100 µM
O=C(O)c1cccc(OCc2ccc(F)cc2)c1O | > 100 µM
CS(=O)(=O)Nc1cc(O)c(O)c(C(=O)NCc2ccc(F)cc2)c1 | > 100 µM
O=C(O)c1cccc(OCc2ccccc2)c1O | > 100 µM
O=C(O)c1c(O)cccc1OCc1ccc2ccccc2c1 | > 100 µM
O=C(NCCc1c[nH]c2ccccc12)c1cccc(O)c1O | 100 µM
O=C(Nc1ccc2[nH]ccc2c1)c1cccc(O)c1O | > 100 µM
O=C(O)c1ccc(OCc2ccc(F)cc2)cc1O | > 100 µM
N#Cc1cc(O)c(O)c(C(=O)NCc2ccc(F)cc2)c1 | 75 µM
CC(=O)Nc1cc(O)c(O)c(C(=O)NCc2ccc(F)cc2)c1 | 55 µM
O=C(NCc1ccc(C(F)(F)F)cc1)c1cc(S(=O)(=O)N2CCCCC2)cc(O)c1O | 89 µM
O=C(NCc1ccc(-c2cccs2)cc1)c1cccc(O)c1O | > 100 µM
CNC(=O)c1cc(F)ccc1CNC(=O)c1cccc(O)c1O | > 100 µM
O=C(NCc1ccc(F)cc1)c1cccc(OCc2ccccc2)c1O | > 333 µM

Structure (SMILES) | IC50
O=C(NCc1ccc(F)c(F)c1)c1cccc(O)c1O | > 100 µM
Nc1cccc(C(=O)NCc2ccco2)c1O | > 100 µM
O=C(NCc1ccco1)c1cc(S(=O)(=O)N2CCCCC2)cc(O)c1O | > 100 µM
O=C(O)c1cccc(OCc2ccc3ccccc3c2)c1O | > 100 µM
CNC(=O)Cc1ccccc1CNC(=O)c1cccc(O)c1O | > 100 µM
O=C(NO)c1cc(OCc2ccc(F)cc2)ccc1O | > 100 µM
O=C(NCc1ccco1)c1cccc(O)c1O | 90 µM
COc1cc(S(=O)(=O)N2CCCCC2)cc(C(=O)NCc2ccco2)c1O | > 100 µM
O=C(O)c1c(O)cccc1OCc1ccc(F)cc1 | > 100 µM
O=C(NCc1cccc2ccccc12)c1cccc(O)c1O | > 100 µM
CN(C)Cc1ccc(C(=O)NCc2ccco2)c(O)c1O | > 100 µM
CC(C)(C)NS(=O)(=O)c1cc(O)c(O)c(C(=O)NCc2ccc(F)cc2)c1 | 70 µM
CNS(=O)(=O)c1cc(O)c(O)c(C(=O)NCc2ccc(F)cc2)c1 | > 100 µM
O=C(NO)c1c(O)cccc1OCc1ccc(F)cc1 | > 100 µM
O=C(NCC1CCCCC1)c1cc(S(=O)(=O)N2CCCCC2)cc(O)c1O | 53 µM
O=C(NCc1cccs1)c1cccc(O)c1O | 83 µM
O=C(NCc1ccc(F)cc1)c1cc(S(=O)(=O)N2CCCCC2)cc(O)c1O | 200 µM
O=C(NC1CCNCC1)c1cccc(O)c1O | > 100 µM
O=C(NCc1cccs1)c1cc(S(=O)(=O)N2CCCCC2)cc(O)c1O | > 100 µM
O=C(O)c1cc(OCc2ccc(F)cc2)ccc1O | > 100 µM

target: T1, Human immunodeficiency virus type 1 integrase; assay: Inhibition of wild-type HIV1 integrase strand transfer activity using [32P]-5'-end-labeled 5'-GTGTGGAAAATCTCTAGCAGT-3' as substrate after 1 hr; conditions: not given

Structure (SMILES) | IC50
O=C(NO)c1ccc(OCc2ccc(F)cc2)cc1O | 100 µM
O=C(NC1CCCCC1)c1cccc(O)c1O | > 100 µM
O=C(NO)c1cccc(OCc2ccc(F)cc2)c1O | > 100 µM
O=C(NCC1CCCCC1)c1cccc(O)c1O | 18 µM
O=C(O)c1ccc(OCc2ccccc2)cc1O | > 100 µM
O=C(O)c1cc(OCc2ccccc2)ccc1O | > 100 µM
CN(C)Cc1ccc(C(=O)NCc2ccc(F)cc2)c(O)c1O | 20 µM
O=C(NCc1ccc(F)cc1)c1cccc(O)c1O | 35 µM
O=C(O)c1cccc(OCc2ccc(F)cc2)c1O | > 100 µM
CS(=O)(=O)Nc1cc(O)c(O)c(C(=O)NCc2ccc(F)cc2)c1 | 34 µM
O=C(O)c1cccc(OCc2ccccc2)c1O | > 100 µM
O=C(O)c1c(O)cccc1OCc1ccc2ccccc2c1 | 186 µM
O=C(NCCc1c[nH]c2ccccc12)c1cccc(O)c1O | 100 µM
O=C(Nc1ccc2[nH]ccc2c1)c1cccc(O)c1O | 58 µM
O=C(O)c1ccc(OCc2ccc(F)cc2)cc1O | > 100 µM
N#Cc1cc(O)c(O)c(C(=O)NCc2ccc(F)cc2)c1 | 22 µM
CC(=O)Nc1cc(O)c(O)c(C(=O)NCc2ccc(F)cc2)c1 | 14 µM
O=C(NCc1ccc(C(F)(F)F)cc1)c1cc(S(=O)(=O)N2CCCCC2)cc(O)c1O | 11 µM
O=C(NCc1ccc(-c2cccs2)cc1)c1cccc(O)c1O | 21 µM
CNC(=O)c1cc(F)ccc1CNC(=O)c1cccc(O)c1O | 100 µM
O=C(NCc1ccc(F)cc1)c1cccc(OCc2ccccc2)c1O | 111 µM

Structure (SMILES) | IC50
O=C(NCc1ccc(F)c(F)c1)c1cccc(O)c1O | 23 µM
Nc1cccc(C(=O)NCc2ccco2)c1O | > 100 µM
O=C(NCc1ccco1)c1cc(S(=O)(=O)N2CCCCC2)cc(O)c1O | 13 µM
O=C(O)c1cccc(OCc2ccc3ccccc3c2)c1O | 140 µM
CNC(=O)Cc1ccccc1CNC(=O)c1cccc(O)c1O | 56 µM
O=C(NO)c1cc(OCc2ccc(F)cc2)ccc1O | 85 µM
O=C(NCc1ccco1)c1cccc(O)c1O | 15 µM
COc1cc(S(=O)(=O)N2CCCCC2)cc(C(=O)NCc2ccco2)c1O | > 100 µM
O=C(O)c1c(O)cccc1OCc1ccc(F)cc1 | > 100 µM
O=C(NCc1cccc2ccccc12)c1cccc(O)c1O | 26 µM
CN(C)Cc1ccc(C(=O)NCc2ccco2)c(O)c1O | 39 µM
CC(C)(C)NS(=O)(=O)c1cc(O)c(O)c(C(=O)NCc2ccc(F)cc2)c1 | 8 µM
CNS(=O)(=O)c1cc(O)c(O)c(C(=O)NCc2ccc(F)cc2)c1 | 44 µM
O=C(NO)c1c(O)cccc1OCc1ccc(F)cc1 | 97 µM
O=C(NCC1CCCCC1)c1cc(S(=O)(=O)N2CCCCC2)cc(O)c1O | 19 µM
O=C(NCc1cccs1)c1cccc(O)c1O | 12 µM
O=C(NCc1ccc(F)cc1)c1cc(S(=O)(=O)N2CCCCC2)cc(O)c1O | 5 µM
O=C(NC1CCNCC1)c1cccc(O)c1O | > 100 µM
O=C(NCc1cccs1)c1cc(S(=O)(=O)N2CCCCC2)cc(O)c1O | 44 µM
O=C(O)c1cc(OCc2ccc(F)cc2)ccc1O | > 100 µM
